Experimental data published in ChEMBL document CHEMBL1156788, “A 1,8-naphthyridone derivative targets the HIV-1 Tat-mediated transcription and potently inhibits the HIV-1 replication” (J Med Chem, 2010).
Converted amounts (≈) assume the structure as drawn. The source made the active and inactive calls.

Key:
[1] = tested on: Human immunodeficiency virus 2; assay: Antiviral activity against HIV2 ROD in human MT4 cells assessed as protection against virus-induced cytopathogenicity by MTT assay; format: functional, organism-based; conditions: Human immunodeficiency virus 2, ISOLATE ROD
Outline: (§1)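 MT-4 cells at 6 × 10^5 cells/mL, mock- or virus-infected with HIV-1 IIIB or HIV-2 ROD at 100-300 CCID50, with serial 5-fold compound dilutions in triplicate. After 5 days, viability read by MTT at 540 and 690 nm, using the median OD of three wells. EC50 = 50% protection from viral cytopathic effect; CC50 = 50% reduction of OD540 in mock-infected cells. SI = CC50/EC50; mean ± SD of ≥2 experiments.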

[2] = tested on: Human immunodeficiency virus 1; assay: Antiviral activity against HIV1 3B in human MT4 cells assessed as protection against virus-induced cytopathogenicity by MTT assay; format: functional, organism-based; conditions: Human immunodeficiency virus 1, 3B; outline: as §1
[3] = Selectivity index, ratio of CC50 for human MT4 cells to EC50 for HIV1 3B; format: toxicity, cell-based; conditions: read-out: Ratio CC50/EC50; outline: as §1
[4] = Cytotoxicity against human MT4 cells by MTT assay; format: cell-based; outline: as §1
[5] = Selectivity index, ratio of CC50 for human MT4 cells to EC50 for HIV2 ROD; format: toxicity, cell-based; conditions: read-out: Ratio CC50/EC50; outline: as §1
[6] = tested on: C8166T; assay: Antiviral activity against integrase deficient Simian virus 40/HIV-1 chimera (n/N.Tag.oriT) virus in human C8166T cells assessed as inhibition of viral replication; format: functional, cell-based
Outline: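 C8166 T-cells were infected with HIV-1 NL4.3 or N/N.Tag.oriT and exposed to a range of compound concentrations. p24 in the supernatant was measured relative to untreated controls (100%). Toxicity was read in parallel by MTT.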

[7] = Selectivity index, ratio of CC50 for PMA-stimulated human U1 cells to EC50 for HIV1; format: toxicity, cell-based; conditions: read-out: Ratio CC50/EC50
Outline: (§2)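 OM-10.1 or U1 cells at 5 × 10⁵ cells/mL were preincubated with compound for 2 h, then stimulated with TNF-α 1 ng/mL or PMA 0.02 μM. After 2 days at 37 °C, supernatant p24 was measured by ELISA for EC50, and parallel cultures were read by MTT for CC50. SI = CC50/EC50. Mean ± SD of at least three experiments.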

[8] = Cytotoxicity against human PBMC by MTT assay; format: cell-based; conditions: in the assay text read “trypan blue exclusion method” for “MTT assay”
Outline: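 Cytotoxicity in PHA-stimulated PBMCs read by trypan blue exclusion; CC50 = concentration reducing viability of mock-infected cells by 50%. Mean ± SD of at least two experiments.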

[9] = tested on: Human immunodeficiency virus 1; assay: Antiviral activity against HIV1 in human U1 cells assessed as inhibition of PMA-stimulated viral expression measured by p24 production; format: functional, organism-based; conditions: Human immunodeficiency virus 1, U1
Outline: (§3)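 Latently infected OM-10.1 and U1 cells at 5 × 10^5 cells/mL preincubated 2 h with or without compound, then stimulated with TNF-α 1 ng/mL or PMA 0.02 μM. After 2 days at 37 °C, p24 in supernatant measured by ELISA; viability assessed in parallel by MTT. EC50 = 50% reduction of p24; mean ± SD of ≥3 experiments.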

[10] = Cytotoxicity against TNF-alpha-stimulated human U1 cells by MTT assay; format: cell-based; outline: as §3
[11] = Selectivity index, ratio of CC50 for human MT4 cells to EC50 for HIV1 3B mutant; format: toxicity, cell-based; conditions: read-out: Ratio CC50/EC50
Outline: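 SI = CC50 in mock-infected MT-4 cells (MTT, 5 days) divided by EC50 against the selected mutant in the MT-4 MTT cytopathicity assay.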

[12] = Selectivity index, ratio of CC50 for human PBMC to EC50 for HIV1
Outline: (§4)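 PBMCs from healthy donors isolated by density centrifugation and stimulated 3 days with PHA. Blasts washed, plated at 2 × 10^5 per well with serial compound dilutions and infected with HIV at 1000 CCID50/mL. Medium and compound refreshed at day 4; p24 in supernatant measured by ELISA at day 7. EC50 = 50% inhibition of p24; SI = CC50/EC50.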

[13] = tested on: Human immunodeficiency virus 1; assay: Antiviral activity against HIV1 in human Jurkat cells assessed as inhibition of GFP expression by flow cytometry; conditions: Human immunodeficiency virus 1, Jurkat
[14] = Selectivity index, ratio of CC50 for TNF-alpha-stimulated human U1 cells to EC50 for HIV1; format: toxicity, cell-based; conditions: read-out: Ratio CC50/EC50; outline: as §2
[15] = Selectivity index, ratio of CC50 for human MT4 cells to EC50 for HIV1 3B mutant after 60 passage resistance selection by MTT assay; format: toxicity, cell-based; conditions: read-out: Ratio CC50/EC50
[16] = Cytotoxicity against TNF-alpha-stimulated human OM10.1 cells by MTT assay; format: cell-based; outline: as §3
[17] = Cytotoxicity against human Jurkat cells by MTT assay; format: cell-based
[18] = Cytotoxicity against PMA-stimulated human U1 cells by MTT assay; format: cell-based; outline: as §3
[19] = Cytotoxicity against PMA-stimulated human OM10.1 cells by MTT assay; format: cell-based; outline: as §3
[20] = tested on: Human immunodeficiency virus 1; assay: Antiviral activity against HIV1 3B in human […] cells assessed as inhibition of p24 production; format: functional, organism-based; conditions: Human immunodeficiency virus 1, 3B
Outline: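 Chronically infected HuT-78 cells washed with PBS and pelleted three times, then 200000 cells per 1 mL seeded with test compound at set concentrations. Grown 44 h; supernatant p24 measured by ELISA. EC50 = 50% reduction of p24 production; mean ± SD of at least three separate experiments. Nevirapine and ritonavir included as controls.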

[21] = tested on: Human immunodeficiency virus 1; assay: Antiviral activity against HIV1 3B mutant in human MT4 cells assessed as protection against virus-induced cytopathogenicity after 60 passage resistance selection by MTT assay; format: functional, organism-based; conditions: Human immunodeficiency virus 1, 3B
Outline: (§5)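 Virus added at 100-300 CCID50 to MT-4 cells (6 × 10⁵ cells/mL) together with serial 5-fold compound dilutions, triplicate wells. Viability read by MTT after 5 days at 540 and 690 nm, using the median OD of three wells. EC50 is the concentration giving 50% protection from virus-induced cytopathic effect. Mean ± SD of at least two experiments.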

[22] = tested on: Human immunodeficiency virus 1; assay: Antiviral activity against HIV1 3B in human MT4 cells assessed as inhibition of p24 protein production measured delay in infection up to 10 hrs by time-of addition experiment; format: functional, organism-based
Outline: (§6)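 Time-of-addition assay. MT-4 cells infected with HIV-1 IIIB at moi 0.5 to synchronize replication. Compounds added at various times from 0 to 25 h post-infection; p24 antigen in supernatant measured by ELISA at 31 h p.i. Reference drugs AZT and ritonavir were given at 100× their MT-4/MTT IC50.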

[23] = tested on: Human immunodeficiency virus 1; assay: Antiviral activity against HIV1 3B in human MT4 cells assessed as inhibition of p24 protein production measured delay in infection up to 18 hrs by time-of addition experiment; format: functional, organism-based; conditions: in the assay text read “up to 10 hrs” for “up to 18 hrs”; outline: as §6
[24] = Selectivity index, ratio of CC50 for PMA-stimulated human OM10.1 cells to EC50 for HIV1; format: toxicity; conditions: read-out: Ratio CC50/EC50; outline: as §2
[25] = tested on: Human immunodeficiency virus 1; assay: Antiviral activity against HIV1 in human U1 cells assessed as inhibition of TNF-alpha-stimulated viral expression measured by p24 production; format: functional, organism-based; conditions: Human immunodeficiency virus 1, U1; outline: as §3
[26] = Selectivity index, ratio of CC50 for TNF-alpha-stimulated human OM10.1 cells to EC50 for HIV1; format: toxicity; conditions: read-out: Ratio CC50/EC50; outline: as §2
[27] = tested on: Human immunodeficiency virus 1; assay: Antiviral activity against HIV1 3B mutant in human MT4 cells assessed as protection against virus-induced cytopathogenicity by MTT assay; format: functional, organism-based; conditions: Human immunodeficiency virus 1, 3B; outline: as §5
[28] = tested on: Human immunodeficiency virus 1; assay: Antiviral activity against HIV1 3B in human MT4 cells assessed as inhibition of p24 protein production measured delay in infection up to 5 hrs by time-of addition experiment; format: functional, organism-based; conditions: in the assay text read “up to 10 hrs” for “up to 5 hrs”; outline: as §6
[29] = Selectivity index, ratio of CC50 for human Jurkat cells to EC50 for HIV1; format: toxicity, cell-based; conditions: read-out: Ratio CC50/EC50
[30] = Cytotoxicity against human HuT78 by MTT assay; format: cell-based; conditions: HuT78 cells
Outline: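 Chronically infected HuT-78 cells; CC50 defined as the concentration reducing cell viability by 50%, measured by the MTT method. Mean ± SD of at least three separate experiments.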

[31] = tested on: Human immunodeficiency virus 1; assay: Antiviral activity against HIV1 in human OM10.1 cells assessed as inhibition of PMA-stimulated viral expression measured by p24 production; format: functional, organism-based; outline: as §3
[32] = tested on: Human immunodeficiency virus 1; assay: Antiviral activity against HIV1 in human PBMC assessed as inhibition of p24 protein production by MTT assay; format: functional, organism-based; conditions: in the assay text read “by ELISA” for “by MTT assay”; outline: as §4
[33] = tested on: Human immunodeficiency virus 1; assay: Antiviral activity against HIV1 in human HeLa cells assessed as inhibition of Tat-mediated transcription after 24 hrs by LTR-driven luciferase reporter assay; format: functional, organism-based
Outline: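 HeLa clone carrying an HIV-1 LTR-luciferase reporter, activated with subsaturating Tat or left without Tat for basal promoter activity. Cells incubated with increasing compound concentrations; luciferase measured in cell lysates 24 h after treatment. Controls were DMSO vehicle, untreated cells and flavopiridol at 10 μM.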

[34] = tested on: Human immunodeficiency virus 1; assay: Antiviral activity against HIV1 in human OM10.1 cells assessed as inhibition of TNF-alpha-stimulated viral expression measured by p24 production; format: functional, organism-based; outline: as §3

What does the source list for `Cn1cc(C(=O)O)c(=O)c2ccc(N3CCN(c4ccccn4)CC3)nc21`?
EC50 [1]: 0.55 µg/mL (≈ 1.51 µM); EC50 [2]: 0.62 µg/mL (≈ 1.7 µM); selectivity ratio [3]: 16; CC50 [4]: 9.93 µg/mL (≈ 27.2 µM); selectivity ratio [5]: 18

For `Cn1cc(C(=O)O)c(=O)c2ccc(N3CCN(c4nccs4)CC3)nc21`, which EC50 [1] is on record?
Its EC50 is 0.922 µg/mL (≈ 2.48 µM).

And the EC50 [2]?
The EC50 was 3.15 µg/mL (≈ 8.48 µM).

And the selectivity ratio [3]?
The selectivity ratio was over 40.

And the CC50 [4]?
The CC50 was over 125 µg/mL.

And the selectivity ratio [5]?
The selectivity ratio was over 136.

Which results are given for `Cn1cc(C(=O)O)c(=O)c2ccc(N3CCN(c4nc5ccccc5s4)CC3)nc21`?
Activity [6]: Active; selectivity ratio [7]: 1330; CC50 [8]: 10.3 µg/mL (≈ 24.5 µM); EC50 [9]: 0.002 µg/mL (≈ 0.00475 µM); CC50 [10]: 0.99 µg/mL (≈ 2.35 µM); selectivity ratio [11]: 1280; Ratio CC50/EC50 [12]: 17; EC50 [13]: 0.34 µg/mL (≈ 0.807 µM); EC50 [1]: 0.02 µg/mL (≈ 0.0475 µM); selectivity ratio [14]: 330; selectivity ratio [15]: 1420; CC50 [16]: 1.27 µg/mL (≈ 3.01 µM); CC50 [17]: 15.1 µg/mL (≈ 35.9 µM); EC50 [2]: 0.03 µg/mL (≈ 0.0712 µM); CC50 [18]: 2.67 µg/mL (≈ 6.33 µM); CC50 [19]: 0.75 µg/mL (≈ 1.78 µM); EC50 [20]: 0.032 µg/mL (≈ 0.0759 µM); EC50 [21]: 0.017 µg/mL (≈ 0.0403 µM); Activity [22]: Active; Activity [23]: Active; selectivity ratio [24]: 189; EC50 [25]: 0.003 µg/mL (≈ 0.00712 µM); selectivity ratio [26]: 422; selectivity ratio [3]: 457; EC50 [27]: 0.019 µg/mL (≈ 0.0451 µM); Activity [28]: Active; selectivity ratio [29]: 44; CC50 [30]: > 10 µg/mL; EC50 [31]: 0.004 µg/mL (≈ 0.00949 µM); CC50 [4]: 12.1 µg/mL (≈ 28.6 µM); EC50 [32]: 0.6 µg/mL (≈ 1.42 µM); selectivity ratio [5]: 522; Activity [33]: Dose-dependent effect; EC50 [34]: 0.003 µg/mL (≈ 0.00712 µM)

For `Cn1cc(C(=O)O)c(=O)c2ccc(N3CCN(c4cccc(C(F)(F)F)c4)CC3)nc21`, which EC50 [1] is on record?
Its EC50 is over 0.41 µg/mL.

And the EC50 [2]?
Its EC50 is over 0.41 µg/mL.

What about the selectivity ratio [3] of the same compound?
The selectivity ratio was under 1.

And the CC50 [4]?
Its CC50 is 0.41 µg/mL (≈ 0.948 µM).

What about the selectivity ratio [5] of the same compound?
Its selectivity ratio is under 1.
